Data on four compounds can be found in ChEMBL document CHEMBL1122055, “DL-threo-beta-Fluoroaspartate and DL-threo-beta-fluoroasparagine: selective cytotoxic agents for mammalian cells in culture” (J Med Chem, 1982).

Common to all, as to type: functional
In assay [1] the test system is H4. As to the kind of experiment: Tested for its reversal effect on growth of H4 cells at 133 + 50 ug/mL concentrations of L-aspargine and DL-threo-beta-fluoroaspartate. The essentials: (§1)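 Rat hepatoma H4 cells seeded at 1.4×10^4 per 35-mm dish in MEM+. On day 4, fresh MEM+ was added, with treatments including L-aspartate or L-asparagine. Exposure 66 h, then total cell protein per dish measured by Lowry. Results expressed as % of untreated control protein, mean of duplicate dishes.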

Assay [2] deals with H4. As to the kind of experiment: Tested for its reversal effect on growth of H4 cells at 330 + 40 ug/mL concentrations of L-aspargine and DL-threo-beta-fluoroaspartate. An outline of the steps: (§2)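 H4 hepatoma cells seeded at 8×10^3 per 35-mm dish in F 10+ medium. On day 4, the medium was renewed and treatments started, including L-aspartate or L-asparagine. Incubation 72 h, then Lowry total cell protein per dish. Results reported as % of untreated control, mean of duplicate dishes.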

Assay [3] has as its system H4. As to the kind of experiment: Tested for its reversal effect on growth of H4 cells at 330+5 ug/mL concentrations of L-aspargine and DL-threo-beta-fluoroaspartate. An outline of the steps:
as §2

For assay [4], the system named is H4. As to the kind of experiment: Tested for its reversal effect on growth of H4 cells at 133+5 ug/mL concentrations of L-aspargine and DL-threo-beta-fluoroaspartate. The essentials:
as §1

In assay [5] the test system is H4. As to the kind of experiment: Tested for its reversal effect on growth of H4 cells at 133 + 5 ug/mL concentrations of L-aspargine and DL-threo-beta-fluoroaspartate. An outline of the steps:
as §1

Assay [6] deals with H4. Put plainly: Tested for its reversal effect on growth of H4 cells at 330 + 5 ug/mL concentrations of L-aspargine and DL-threo-beta-fluoroaspartate. An outline of the steps: as §2

SMILES strings stand for the structures.

As to `NC(=O)C(F)[C@H](N)C(=O)O.NC(=O)C[C@H](N)C(=O)O` (mixture of isomers; form 2), the “Cell protein in untreated control” value in the assay on H4 [1] came to 19%; in the assay with H4 [2], 80%.

As for `NC(C(=O)O)C(F)C(=O)O.N[C@@H](CC(=O)O)C(=O)O` (mixture of isomers), the “Cell protein in untreated control” value in the assay with H4 [3] was found to be 78%; with H4 [4], 79%.

As to `NC(=O)C[C@H](N)C(=O)O.NC(C(=O)O)C(F)C(=O)O` (racemic), the “Cell protein in untreated control” value in the assay on H4 [5] is 0%; in the assay with H4 [6], 17%.

Regarding `NC(=O)C(F)[C@H](N)C(=O)O.N[C@@H](CC(=O)O)C(=O)O` (mixture of isomers; form 1), the figures for the “Cell protein in untreated control” value in the assay with H4 [1] and with H4 [2] were 68% and 93%, respectively.
